According to ChEMBL document CHEMBL1129970, “Biologically active conformer of the effector region of human C5a and modulatory effects of N-terminal receptor binding determinants on activity” (J Med Chem, 1997):
Peptide text beside a SMILES is read from it.

Assays:
[1] = species on record: Homo sapiens; assay: Relative potency of peptide for human fetal artery was determined; format: functional
Method in brief: (§1)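 Human fetal artery smooth muscle contraction; full dose–response curves for recombinant human C5a or each peptide in the same tissue preparation. EC50 is the concentration giving 50% of the maximal response, read relative to the C5a maximum. pD2 = −log EC50 (M), averaged per peptide ± SE. Log potency ratio pD2(C5a) − pD2(peptide) is computed within each experiment. Relative potency = antilog(−Δ) × 100.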

[2] = species on record: Homo sapiens; assay: Spasmogenic activity was measured by the ability to induce smooth muscle contraction in human fetal artery; format: functional, Muscle tissue; method in brief: as §1
[3] = species on record: Homo sapiens; assay: Tested for the ability to stimulate beta-glucuronidase release from human polymorphonuclear cells (PMN) (n=4); format: functional
Method in brief: (§2)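 Human PMNs pretreated with cytochalasin B (5 μg/mL, 10 min, 37 °C), then 10⁶ cells stimulated for 60 min at 37 °C. β-Glucuronidase in the supernatant is assayed with 0.01 M p-nitrophenyl β-D-glucuronide (0.1 M acetate, pH 4, 18 h) in triplicate. Reaction stopped with glycine pH 10 and read at 415 nm. pD2 is taken from dose–response curves against the C5a EC50. Efficacy is given relative to C5a maximum (100%).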

[4] = species on record: Homo sapiens; assay: Log potency ratio [pD2(C5a)-pD2(peptide)] was determined in human polymorphonuclear cells (PMN) (n=4); format: functional; method in brief: as §2
[5] = species on record: Homo sapiens; assay: Relative potency of peptide to stimulate beta-glucuronidase release from human polymorphonuclear cells (PMN) (n=4); format: functional; method in brief: as §2
[6] = species on record: Homo sapiens; assay: Maximum efficacy relative to C5a (100%) for human polymorphonuclear cells (PMN) was determined (n=4); format: functional; method in brief: as §2
[7] = Selectivity of peptide was determined from antilog[pD2(fetal artery)-pD2 (PMN enzyme release)] (n=8); format: functional
Method in brief: (§3)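 Selectivity = antilog[pD2(fetal artery) − pD2(PMN β-glucuronidase release)]. pD2 values come from full dose–response curves in each assay, each generated alongside C5a.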

[8] = species on record: Homo sapiens; assay: Log potency ratio [pD2(C5a)-pD2(peptide)] was determined in human fetal artery; format: functional; method in brief: as §1
[9] = species on record: Homo sapiens; assay: Effective concentration to induce smooth muscle contraction in human fetal artery; format: functional; details: Muscle tissue; method in brief: as §1
[10] = species on record: Homo sapiens; assay: Effective concentration to stimulate beta-glucuronidase release from human polymorphonuclear cells (PMN) (n=3); format: functional; method in brief: as §2
[11] = species on record: Homo sapiens; assay: Log potency ratio [pD2(C5a)-pD2(peptide)] was determined in human polymorphonuclear cells (PMN) (n=5); format: functional; method in brief: as §2
[12] = species on record: Homo sapiens; assay: Relative potency of peptide to stimulate beta-glucuronidase release from human polymorphonuclear cells (PMN) (n=5); format: functional; method in brief: as §2
[13] = species on record: Homo sapiens; assay: Tested for inhibition of binding of [125I]-C5a to intact human polymorphonuclear cells (PMN) (n=3); format: functional
Method in brief: (§4)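 Competition binding on freshly isolated intact human PMNs (0.25 × 10⁶) with 20 pM [¹²⁵I]C5a plus unlabeled C5a or peptide. Buffer is 50 mM HEPES, 1 mM CaCl₂, 5 mM MgCl₂, 0.5% BSA. Incubation 60 min at 4 °C, then filtration, ice-cold washes and gamma counting, triplicates. Nonspecific binding defined with 1 mM peptide or 100 nM C5a. Relative affinity = antilog[−(log IC50 C5a − log IC50 peptide)] × 100. The potency/binding ratio is EC50 divided by the binding IC50.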

[14] = species on record: Homo sapiens; assay: Tested for the ability to stimulate beta-glucuronidase release from human polymorphonuclear cells (PMN) (n=5); format: functional; method in brief: as §2
[15] = species on record: Homo sapiens; assay: Relative affinity for PMN receptor (n=3); format: functional; method in brief: as §4
[16] = species on record: Homo sapiens; assay: Maximum efficacy relative to C5a (100%) for human polymorphonuclear cells (PMN) was determined (n=5); format: functional; method in brief: as §2
[17] = species on record: Homo sapiens; assay: Effective concentration to stimulate beta-glucuronidase release from human polymorphonuclear cells (PMN) (n=5); format: functional; method in brief: as §2
[18] = Selectivity of peptide was determined from antilog[pD2(fetal artery)-pD2 (PMN enzyme release)] (n=35); format: functional; method in brief: as §3
[19] = (§5) Ratio of concentration agonist potency (EC50) to concentration inhibiting [125I]C5a binding (n=3); method in brief: as §4
[20] = species on record: Homo sapiens; assay: Tested for the ability to stimulate beta-glucuronidase release from human polymorphonuclear cells (PMN) (n=3); format: functional; method in brief: as §2
[21] = species on record: Homo sapiens; assay: Log potency ratio [pD2(C5a)-pD2(peptide)] was determined in human polymorphonuclear cells (PMN) (n=3); format: functional; method in brief: as §2
[22] = species on record: Homo sapiens; assay: Relative potency of peptide to stimulate beta-glucuronidase release from human polymorphonuclear cells (PMN) (n=3); format: functional; method in brief: as §2
[23] = species on record: Homo sapiens; assay: Maximum efficacy relative to C5a (100%) for human polymorphonuclear cells (PMN) was determined (n=3); format: functional; method in brief: as §2
[24] = Selectivity of peptide was determined from antilog[pD2(fetal artery)-pD2 (PMN enzyme release)] (n=12); format: functional; method in brief: as §3
[25] = species on record: Homo sapiens; assay: Selectivity of peptide was determined from antilog [pD2(fetal artery)-pD2 (PMN enzyme release)] (n=28); format: functional; method in brief: as §3
[26] = species on record: Homo sapiens; assay: Log potency ratio [pD2(C5a)-pD2(peptide)] was determined in human polymorphonuclear cells (PMN) (n=6); format: functional; method in brief: as §2
[27] = species on record: Homo sapiens; assay: Relative potency of peptide to stimulate beta-glucuronidase release from human polymorphonuclear cells (PMN) (n=6); format: functional; method in brief: as §2
[28] = species on record: Homo sapiens; assay: Tested for inhibition of binding of [125I]C5a to intact human polymorphonuclear cells (PMN) (n=3); format: functional; method in brief: as §4
[29] = species on record: Homo sapiens; assay: Log potency ratio [log IC50(C5a)-log IC50(peptide)] was determined in human polymorphonuclear cells (PMN) (n=3); format: functional; method in brief: as §4
[30] = species on record: Homo sapiens; assay: Effective concentration to stimulate beta-glucuronidase release from human polymorphonuclear cells (PMN) (n=6); format: functional; method in brief: as §2
[31] = species on record: Homo sapiens; assay: Tested for the ability to stimulate beta-glucuronidase release from human polymorphonuclear cells (PMN) (n=6); format: functional; method in brief: as §2
[32] = species on record: Homo sapiens; assay: Maximum efficacy relative to C5a (100%) for human polymorphonuclear cells (PMN) was determined (n=6); format: functional; method in brief: as §2
[33] = species on record: Homo sapiens; assay: as §5; format: functional; method in brief: as §4

CSCC[C@H](NC(=O)[C@@H]1CCCN1C(=O)[C@H](CCCCN)NC(=O)[C@H](Cc1ccccc1)NC(=O)[C@H](CO)NC(=O)[C@H](Cc1ccc(O)cc1)NC(C)=O)C(=O)N1CCC[C@H]1C(=O)N[C@@H](CC(C)C)C(=O)N[C@H](C)C(=O)N[C@@H](CCCN=C(N)N)C(=O)O
Potency [1]: 9.6%
pD2 [2]: 6.98
pD2 [3]: 5.03
Mean log concentration ratio [4]: 2.44
Potency [5]: 0.4%
C5a max [6]: 148%
Selectivity [7]: 89
Mean log concentration ratio [8]: 0.74

CSCC[C@H](NC(=O)[C@@H]1CCCN1C(=O)[C@H](CCCCN)NC(=O)[C@H](Cc1ccccc1)NC(=O)[C@H](CO)NC(=O)[C@H](Cc1ccc(O)cc1)NC(=O)CCCCCNC(=O)[C@@H](N)CCCCN)C(=O)N1CCC[C@H]1C(=O)N[C@@H](CC(C)C)C(=O)N[C@H](C)C(=O)N[C@@H](CCCN=C(N)N)C(=O)O [listing 1 of 2 here]
EC50 [9]: 90 nM
EC50 [10]: 4.3 µM

CSCC[C@H](NC(=O)[C@H](CC(=O)O)NC(=O)[C@H](CCCCN)NC(=O)[C@H](Cc1ccccc1)NC(=O)[C@H](CO)NC(=O)[C@@H](N)Cc1ccc(O)cc1)C(=O)N[C@@H](CCC(N)=O)C(=O)N[C@@H](CC(C)C)C(=O)NCC(=O)N[C@@H](CCCN=C(N)N)C(=O)O (H-YSFKDMQLGR-OH)
EC50 [9]: 9600 nM
Potency [1]: 0.1%
pD2 [2]: 4.96
Mean log concentration ratio [11]: 3.42
Potency [12]: 0.04%
IC50 [13]: 1300 nM
pD2 [14]: 4.04
C5a affinity [15]: 0.022%
C5a max [16]: 87%
EC50 [17]: 92 µM
Selectivity [18]: 8.3
Ratio [19]: 72
Mean log concentration ratio [8]: 3

CSCC[C@H](NC(=O)[C@@H]1CCCN1C(=O)[C@H](CCCCN)NC(=O)[C@H](Cc1ccccc1)NC(=O)[C@H](CO)NC(=O)[C@H](Cc1ccc(O)cc1)NC(=O)CCCCCNC(=O)[C@@H](N)CCCCN)C(=O)N1CCC[C@H]1C(=O)N[C@@H](CC(C)C)C(=O)N[C@H](C)C(=O)N[C@@H](CCCN=C(N)N)C(=O)O [listing 2 of 2 here]
Potency [1]: 14%
pD2 [2]: 7.14
pD2 [20]: 5.37
Mean log concentration ratio [21]: 1.93
Potency [22]: 1.2%
C5a max [23]: 145%
Selectivity [24]: 59
Mean log concentration ratio [8]: 0.84

CSCC[C@H](NC(=O)[C@H](CC(=O)O)NC(=O)[C@H](CCCCN)NC(=O)[C@H](Cc1ccccc1)NC(=O)[C@H](CO)NC(=O)[C@@H](N)Cc1ccc(O)cc1)C(=O)N1CCC[C@H]1C(=O)N[C@@H](CC(C)C)C(=O)N[C@H](C)C(=O)N[C@@H](CCCN=C(N)N)C(=O)O
EC50 [9]: 500 nM
Potency [1]: 2.2%
Selectivity [25]: 151
pD2 [2]: 6.32
Mean log concentration ratio [26]: 3.35
Potency [27]: 0.04%
IC50 [28]: 3.7 µM
Mean log concentration ratio [29]: 4.13
EC50 [30]: 72 µM
pD2 [31]: 4.14
C5a affinity [15]: 0.007%
C5a max [32]: 174%
Mean log concentration ratio [8]: 1.66
Ratio [33]: 19
